Experimental data: ChEMBL document CHEMBL2429787, “Sulfonyl-polyol N,N-dichloroamines with rapid, broad-spectrum antimicrobial activity” (Bioorg Med Chem Lett, 2013)
Values after ≈ are worked out from the molar mass of the structure shown.

Columns and labels:
[1] = Toxicity in epiocular tissue irritancy model (unknown origin) assessed as tissue viability up to 46 mins relative to control; format: tissue-based, Eye; details: read-out: Activity
Summary of the method: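 EpiOcular tissue model: after exposure, tissues were rinsed in PBS and held in MTT for 3 h, then extracted overnight. Viability was read from MTT absorbance against untreated control and correlated with a Draize-type irritancy score.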

Human adenovirus 5 [2] = test: Ratio of IC50 for Adenovirus 5 ATCC VR-1516 at pH 7 to IC50 for Adenovirus 5 ATCC VR-1516 at pH 4; format: functional
Summary of the method: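 Ad5 virucidal IC50 was determined in PBS (pH 7) and acetate saline buffer (pH 4) using 60 min room-temperature exposure, neutralization, A549 infection, 6-day CPE by CCK-8 and sigmoidal fit. The ratio is IC50 at pH 7 over IC50 at pH 4.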

Staphylococcus aureus [3] = test: Ratio of MBC for Staphylococcus aureus ATCC 29213 at pH 7 to MBC for Staphylococcus aureus ATCC 29213 at pH 4; format: functional
Summary of the method: (§1)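 MBC was measured in PBS pH 7 and in acetate saline buffer pH 4 (1 h room-temperature exposure, >99.9% kill endpoint, CFU plating). The ratio is MBC at pH 7 over MBC at pH 4.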

Escherichia coli [4] = test: Ratio of MBC for Escherichia coli ATCC 25922 at pH 7 to MBC for Escherichia coli ATCC 25922 at pH 4; format: functional; summary of the method: as §1
Staphylococcus aureus [5] = test: Bactericidal activity against Staphylococcus aureus ATCC 29213 at pH 7 after 1 hr by CLSI method; format: functional; details: ATCC 29213, 1 h
Summary of the method: (§2)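 MBC by modified CLSI M26-A: broth replaced with 0.9% acetate saline buffer pH 4 or PBS pH 7. Mid-log bacteria were centrifuged and resuspended in buffer, then added to serial twofold compound dilutions (final 10⁵–10⁶ CFU/mL) for 1 h at room temperature. Aliquots were plated on agar (24 h, 35 °C) and CFU counted. MBC is the lowest concentration giving >99.9% kill.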

Escherichia coli [6] = test: Bactericidal activity against Escherichia coli ATCC 25922 at pH 7 after 1 hr by CLSI method; format: functional; details: ATCC 25922, 1 h; summary of the method: as §2
Staphylococcus aureus [7] = test: Bactericidal activity against Staphylococcus aureus ATCC 29213 at pH 4 after 1 hr by CLSI method; format: functional; details: ATCC 29213, 1 h; summary of the method: as §2
Escherichia coli [8] = test: Bactericidal activity against Escherichia coli ATCC 25922 at pH 4 after 1 hr by CLSI method; format: functional; details: ATCC 25922, 1 h; summary of the method: as §2
Human adenovirus 5 [9] = test: Virucidal activity against Adenovirus 5 ATCC VR-1516 infected in human A549 cells assessed as viral cytopathic effect at pH 7 incubated for 1 hr measured after 6 days by three-fold serial dilution assay; format: functional, organism-based
Summary of the method: (§3)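 Virus was diluted in 20 mM PBS or 5 mM acetate saline buffer with 2.5% glycerol and mixed 1:1 with threefold compound dilutions (quadruplicate) for 60 min at room temperature. It was neutralized with 2× D-MEM/F12 plus 20% FBS for 60 min, then adsorbed 1–2 h at 37 °C onto A549 (Ad5) or Vero (HSV-1) cells. Cells were washed, grown 6 days, and CPE read by CCK-8. IC50 came from a sigmoidal fit with top fixed at 100.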

Human alphaherpesvirus 1 = test: Virucidal activity against Herpes simplex virus (type 1 / strain F) ATCC VR-733 infected in african geen monkey Vero cells assessed as viral cytopathic effect at pH 7 incubated for 1 hr measured after 6 days by three-fold serial dilution assay; format: functional, organism-based; summary of the method: as §3
Human adenovirus 5 [10] = test: Virucidal activity against Adenovirus 5 ATCC VR-1516 infected in human A549 cells assessed as viral cytopathic effect at pH 4 incubated for 1 hr measured after 6 days by three-fold serial dilution assay; format: functional, organism-based; summary of the method: as §3
[11] = Stability of the compound in aqueous solution; format: physicochemical; details: buffer
[12] = Human mastadenovirus C, ATCC VR-1516, A549, read-out: IC50
[13] = Human alphaherpesvirus 1, Strain F ATCC VR 733, Vero, read-out: IC50

| Stability [11] | Structure (SMILES) | viability at 46 min [1] | Ratio IC50 (Human adenovirus 5 [2]) | Ratio (Staphylococcus aureus [3]) | Ratio (Escherichia coli [4]) | MBC (Staphylococcus aureus [5]) | MBC (Escherichia coli [6]) | MBC (Staphylococcus aureus [7]) | MBC (Escherichia coli [8]) | IC50 (Human adenovirus 5 [9]; [12]) | IC50 (Human alphaherpesvirus 1; [13]) | IC50 (Human adenovirus 5 [10]; [12]) | IC50 (Human adenovirus 5 [9]; a549) | IC50 (Human alphaherpesvirus 1; vero) | IC50 (Human adenovirus 5 [10]; a549) |
| --- | --- | --- | --- | --- | --- | --- | --- | --- | --- | --- | --- | --- | --- | --- | --- |
|  | CC(C)(CCS(=O)(=O)CC(O)CO)N(Cl)Cl (stereo not drawn) | 50% | 10 | 2 | 8 | 4 mg/L (≈ 13.6 µM) | 16 mg/L (≈ 54.4 µM) | 2 mg/L (≈ 6.8 µM) | 2 mg/L (≈ 6.8 µM) | 26 µM | 1.5 µM | 2.7 µM |  |  |  |
|  | CC(C)(CCS(=O)(=O)CCO)N(Cl)Cl |  | 3.2 | 16 | 16 | 16 mg/L (≈ 60.6 µM) | 8 mg/L (≈ 30.3 µM) | 1 mg/L (≈ 3.79 µM) | 0.5 mg/L (≈ 1.89 µM) | 4.5 µM | 0.7 µM | 1.4 µM |  |  |  |
|  | CC(=O)OCC(O)CS(=O)(=O)CCC(C)(C)N(Cl)Cl (stereo not drawn) |  |  |  |  | 32 mg/L (≈ 95.2 µM) | 64 mg/L (≈ 190 µM) | 4 mg/L (≈ 11.9 µM) | 2 mg/L (≈ 5.95 µM) |  |  |  |  |  |  |
|  | CC(C)(CCS(=O)(=O)C(CO)C(O)CO)N(Cl)Cl (stereo not drawn) |  |  |  |  | 16 mg/L (≈ 49.3 µM) | 64 mg/L (≈ 197 µM) | 2 mg/L (≈ 6.17 µM) | 2 mg/L (≈ 6.17 µM) | 19 µM | 3 µM | 1.5 µM |  |  |  |
|  | CC(C)(CO)CS(=O)(=O)CCC(C)(C)N(Cl)Cl |  |  |  |  | 128 mg/L (≈ 418 µM) | 64 mg/L (≈ 209 µM) | 2 mg/L (≈ 6.53 µM) | 4 mg/L (≈ 13.1 µM) | 9.6 µM | 0.9 µM | 1.8 µM |  |  |  |
|  | CC(=O)OCC(CS(=O)(=O)CCC(C)(C)N(Cl)Cl)OC(C)=O (stereo not drawn) |  |  |  |  | 128 mg/L (≈ 338 µM) | 128 mg/L (≈ 338 µM) | 2 mg/L (≈ 5.29 µM) | 1 mg/L (≈ 2.64 µM) |  |  |  |  |  |  |
|  | CN(CCO)S(=O)(=O)CCC(C)(C)N(Cl)Cl |  |  |  |  | 128 mg/L (≈ 437 µM) | 64 mg/L (≈ 218 µM) | 1 mg/L (≈ 3.41 µM) | 2 mg/L (≈ 6.82 µM) | 14 µM | 1.2 µM | 1.5 µM |  |  |  |
|  | CC(C)(CCS(=O)(=O)CC(O)C(O)CO)N(Cl)Cl (stereo not drawn) |  |  |  |  | 32 mg/L (≈ 98.7 µM) | 128 mg/L (≈ 395 µM) | 1 mg/L (≈ 3.08 µM) | 2 mg/L (≈ 6.17 µM) |  |  |  |  |  |  |
|  | CC(C)(CCS(=O)(=O)C[C@@H](O)CO)N(Cl)Cl |  |  |  |  | 4 mg/L (≈ 13.6 µM) | 32 mg/L (≈ 109 µM) | 1 mg/L (≈ 3.4 µM) | 2 mg/L (≈ 6.8 µM) | 13 µM | 1 µM | 2.4 µM |  |  |  |
|  | CC(C)(CCS(=O)(=O)CCCO)N(Cl)Cl |  |  |  |  |  |  |  |  |  |  |  | ND(Unstable) | ND(Unstable) | ND(Unstable) |
|  | CC(C)(CS(=O)(=O)CCO)N(Cl)Cl |  |  |  |  |  |  | 1 mg/L (≈ 4 µM) | 1 mg/L (≈ 4 µM) |  |  | 2.3 µM | ND(Unstable) | ND(Unstable) |  |
|  | CC(C)(CCS(=O)(=O)CCCCCCCCO)N(Cl)Cl |  |  |  |  | 128 mg/L (≈ 367 µM) | 256 mg/L (≈ 735 µM) |  |  | 32 µM |  |  |  |  | ND(Unstable) |
| Stable | CN(CCCO)S(=O)(=O)CCC(C)(C)N(Cl)Cl |  |  |  |  |  |  |  |  |  |  |  | ND(Unstable) | ND(Unstable) | ND(Unstable) |
|  | CC(C)(CCS(=O)(=O)CCC(O)CO)N(Cl)Cl (stereo not drawn) |  |  |  |  | 16 mg/L (≈ 51.9 µM) | 64 mg/L (≈ 208 µM) | 1 mg/L (≈ 3.24 µM) | 2 mg/L (≈ 6.49 µM) | 18 µM | 1.2 µM | 1.4 µM |  |  |  |
|  | CO[C@H]1O[C@H](CS(=O)(=O)CCC(C)(C)N(Cl)Cl)[C@@H](O)[C@H](O)[C@H]1O |  |  |  |  | 256 mg/L (≈ 646 µM) | 512 mg/L (≈ 1290 µM) | 8 mg/L (≈ 20.2 µM) | 8 mg/L (≈ 20.2 µM) |  |  |  |  |  |  |
|  | CC(C)(CCS(=O)(=O)CCCCC(O)CO)N(Cl)Cl (stereo not drawn) |  |  |  |  |  |  |  |  |  |  |  | ND(Unstable) | ND(Unstable) | ND(Unstable) |
|  | CC(C)(CCS(=O)(=O)C[C@H](O)CO)N(Cl)Cl |  |  |  |  | 4 mg/L (≈ 13.6 µM) | 32 mg/L (≈ 109 µM) | 2 mg/L (≈ 6.8 µM) | 2 mg/L (≈ 6.8 µM) | 14 µM | 1.2 µM | 2.2 µM |  |  |  |
